A selection: hits, their analogues and other compounds. The true share with any hit is near 2.5%.
Vif imaging = HIV Vif self-association inhibitors, primary screen, imaging, HEK293T, single point; AID 602346, 2012; inhibition, % at 7.49 µM; HEK293T cells, Vif self-association by quenched fluorescence, 24 h; 0.35% of 340,000 active; in the data active = inhibition above about 50%, passing the limit was not always enough
SR-BI DiI inh = inhibitors of SR-BI mediated HDL lipid uptake, primary screen, ldlA[mSR-BI] cells, fluorescence, single point. Scavenger receptor class B member 1 (Mus musculus), Q61009. ldlA[mSR-BI] CHO cells, DiI-HDL uptake fluorescence, 3 h. inhibition, % at 12.5 µM. 0.96% of 320,000 active. AID 488896, 2010;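 active = mean replicate inhibition of at least 70% and a set share of replicates each scoring 70 or more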;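 note: 0% = median of neutral control wells and 100% = median of positive control wells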
Target sequence (Q61009 whole entry, looked up): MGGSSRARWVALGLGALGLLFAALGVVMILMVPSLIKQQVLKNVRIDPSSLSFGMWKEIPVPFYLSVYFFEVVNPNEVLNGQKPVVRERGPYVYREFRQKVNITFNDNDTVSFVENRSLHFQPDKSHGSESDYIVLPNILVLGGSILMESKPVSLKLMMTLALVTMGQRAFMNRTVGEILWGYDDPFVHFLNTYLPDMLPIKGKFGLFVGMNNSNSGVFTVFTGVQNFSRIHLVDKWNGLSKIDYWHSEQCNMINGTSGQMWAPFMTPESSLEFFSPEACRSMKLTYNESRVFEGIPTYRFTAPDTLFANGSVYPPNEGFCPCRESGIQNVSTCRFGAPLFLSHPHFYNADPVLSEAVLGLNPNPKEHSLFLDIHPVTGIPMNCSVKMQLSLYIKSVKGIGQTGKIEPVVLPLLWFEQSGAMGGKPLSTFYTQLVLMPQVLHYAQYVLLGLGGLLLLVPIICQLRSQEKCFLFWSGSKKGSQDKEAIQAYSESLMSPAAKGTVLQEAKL
SMARCA2 activ = SMARCA2 (BRM) function activators, primary screen, cell-based, luminescence, high throughput; MG213 cells, MMTV-luciferase reporter, dexamethasone, overnight; activation, % at 9.1 µM; 1% of 370,000 active; AID 652017, 2013; in the data active = activation above about 7.8%;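 note: 0% = vehicle wells and 100% = reference activator wells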
H9c2 TAG inh = inhibitors of triacylglycerol accumulation, primary screen, cell-based, uHTS, fluorescence, H9c2. H9c2 cells, Nile Red lipid (TAG) fluorescence; cells loaded with 200 µM oleic acid. inhibition, % at 12.5 µM. 0.66% of 230,000 active. AID 651582, 2012;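 active = pattern-corrected inhibition of lipid staining of at least 50% with the nuclear-stain viability signal not falling by more than 50%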;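 note: 0% = DMSO wells and 100% = triacsin C control wells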
SR-BI uptake up = activators of SR-BI mediated DiI-HDL uptake, primary screen, ldlA[mSR-BI] CHO cells, DiI fluorescence; 3 h; 100 = double the neutral-control signal; activation, % at 12.5 µM; 0.096% of 320,000 active;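 active = mean replicate activation of at least 60% and every replicate at or above 60%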;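 note: 0% = median plate neutral-control signal and 100% = twice that signal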
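Test system: SR-BI-overexpressing, LDLR-lacking CHO cells; Also added: labelled HDL, 10 µg/mL; Measured by: bottom-read cell fluorescence after medium removal, ex 550/em 595 nm; Timing: 3 h uptake period with compound, 37 °C; Buffer or medium: F12, 0.5% BSA, 25 mM HEPES; Doses: single compound concentration, delivered by pin transfer.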
* hit, by the source's call.

What do the screens show for `Cc1cccc(-c2cccc3c4c([nH]c23)[C@@H]2C[C@H](N(C)C(=O)Nc3ccccc3C)[C@H]([C@H](C)O)CN2CC4)c1`?
SMARCA2 activ: -7

What do the screens show for `CCOC(=O)C1CSCCS(=O)(=O)N1Cc1ccc(Br)cc1` (stereo unspecified)?
SMARCA2 activ: -5

What do the screens show for `CCCCCN(C(=O)Cc1c(C)n(CCCCC)c2ccccc12)c1ccc(Oc2cccnc2)c(C)c1`?
SMARCA2 activ: 3

Results for C/C(=N\O)c1sc(-c2ccccc2)nc1C ?
Vif imaging: 0; SR-BI DiI inh: 1; SMARCA2 activ: 7.9*; SR-BI uptake up: -1

What do the screens show for `CCOc1cccc(-c2nn(-c3ccccc3)cc2/C=C(/C#N)C(=O)NCCCn2ccnc2)c1`?
Vif imaging: -15; SR-BI DiI inh: -6; SMARCA2 activ: -2; SR-BI uptake up: 6

Results for COc1ccc(NC(=O)c2ccc3nc(-c4ccccc4)c(-c4ccccc4)nc3c2)c(OC)c1 ?
Vif imaging: 1; SR-BI DiI inh: 76*; SMARCA2 activ: 0; SR-BI uptake up: -76

Results for C=Cc1ccc(N=Cc2c(O)ccc3ccccc23)cc1 ?
SR-BI DiI inh: 75*; SMARCA2 activ: -2; SR-BI uptake up: -75

What do the screens show for `COc1ccccc1NS(=O)(=O)c1ccc(N/N=C/c2c(C)nn(-c3ccccc3)c2N2CCCC2)c([N+](=O)[O-])c1`?
SR-BI DiI inh: 90*; SMARCA2 activ: -2; SR-BI uptake up: -90

How did Oc1cccc2cc(Nc3ccccc3)cnc12 do in these assays?
SMARCA2 activ: -7; H9c2 TAG inh: 69*

Results for O=C(Nc1nc(-c2ccc(S(=O)(=O)N3CCCCCC3)cc2)cs1)c1cccs1 ?
Vif imaging: -11; SR-BI DiI inh: 56; SMARCA2 activ: -2; H9c2 TAG inh: 51*; SR-BI uptake up: -56

Results for Cc1ccccc1C(=O)N1CCN(C(=O)C(=O)c2cccc(C(F)(F)F)c2)CC1 ?
SMARCA2 activ: -1

How did CCCCNC(=O)C[C@H]1C[C@@]2(C(=O)OC)C(=C[C@H](C3CCCC3)O[C@@H]2C)N(Cc2ccco2)C1=O do in these assays?
SMARCA2 activ: 7.8*

Results for CN(CC(=O)Nc1ccccc1Cl)C(=O)c1cc(-c2cccs2)nn1-c1ccccc1 ?
Vif imaging: 5; SR-BI DiI inh: -13; SMARCA2 activ: 4; H9c2 TAG inh: 11; SR-BI uptake up: 13

What do the screens show for `C[C@H]1CN(C(=O)OC(C)(C)C)CCN1c1ccc(N2CC[C@H](O)C2)c(C#N)c1`?
SMARCA2 activ: 3

Results for Cc1cc(NC(=O)CSc2nnc(C)c(=O)[nH]2)no1 ?
Vif imaging: 69*; SR-BI DiI inh: 4; SMARCA2 activ: 1; H9c2 TAG inh: 0; SR-BI uptake up: -4

What do the screens show for `COc1ccccc1-c1csc(C(C)(NC(C)=O)c2ccccc2)n1` (stereo unspecified)?
Vif imaging: -5; SMARCA2 activ: 6; H9c2 TAG inh: -21

How did O=C(Nc1ccc(S(=O)(=O)N2CCOCC2)cc1)c1cccnc1 do in these assays?
Vif imaging: 0; SR-BI DiI inh: -5; SMARCA2 activ: 2; H9c2 TAG inh: -6; SR-BI uptake up: 5

What do the screens show for `CN1C(=O)C(C)(C)c2cc(S(=O)(=O)N3CCCCCC3)ccc21`?
Vif imaging: 88*; SR-BI DiI inh: 4; SMARCA2 activ: 0; H9c2 TAG inh: -11; SR-BI uptake up: -4

Results for COc1ccccc1N1C(=O)c2cccc3c(N(C)CCO)ccc(c23)C1=O ?
Vif imaging: 80*; SR-BI DiI inh: 10; SMARCA2 activ: 0; H9c2 TAG inh: -11; SR-BI uptake up: -10

How did N#Cc1ccc(C23CC4(C2)[C@H](CN(P(=O)(c2ccccc2)c2ccccc2)[C@@H]4c2ccccc2)C3c2ccc(Cl)nc2)cc1 (stereo partly specified) do in these assays?
Vif imaging: -10; SR-BI DiI inh: -21; H9c2 TAG inh: 51*; SR-BI uptake up: 21

Results for CCc1ccc(OCC(=O)NC(=S)Nc2ccc(C(C)=O)cc2)c(Br)c1 ?
Vif imaging: 4; SR-BI DiI inh: 8; SMARCA2 activ: 0; SR-BI uptake up: -8

How did CCCC1CCC(c2ccc(C(=O)NN)cc2)CC1 (stereo unspecified) do in these assays?
Vif imaging: -5; SR-BI DiI inh: -161; SMARCA2 activ: -3; SR-BI uptake up: 161*

Results for CCOC(=O)C1=C(COC(=O)C2(C)CC2(Cl)Cl)NC(=O)NC1c1ccc(OC)cc1 (stereo unspecified) ?
Vif imaging: -8; SR-BI DiI inh: 73*; SMARCA2 activ: -3; H9c2 TAG inh: -6; SR-BI uptake up: -73

Results for O=C(O)c1[nH]c2ccc(Cl)cc2c1CC(=O)N1CCN(C(=O)c2ccco2)CC1 ?
Vif imaging: 3; SR-BI DiI inh: -8; SMARCA2 activ: 0; SR-BI uptake up: 8

How did CC(C)C(=O)N1CCN(c2ccccc2NC(=S)NC(=O)c2ccco2)CC1 do in these assays?
Vif imaging: -10; SR-BI DiI inh: 81*; SMARCA2 activ: 0; H9c2 TAG inh: 13; SR-BI uptake up: -81

What do the screens show for `COc1ccc(/C=N/NC(=O)c2ccc(Br)cc2)c(OC)c1`?
Vif imaging: -3; SR-BI DiI inh: 83*; SMARCA2 activ: 3; H9c2 TAG inh: -9; SR-BI uptake up: -83

How did COC(=O)[C@]12C[C@H](CC(=O)NCc3cccs3)C(=O)N(Cc3ccccc3)C1=C[C@H](COCc1ccccc1)O[C@@H]2C do in these assays?
SMARCA2 activ: -3

Results for O=C(CSc1cccc[n+]1[O-])Nc1cc([N+](=O)[O-])ccc1Cl ?
Vif imaging: 8; SR-BI DiI inh: -22; SMARCA2 activ: 1; H9c2 TAG inh: -1; SR-BI uptake up: 22

What do the screens show for `N=C1/C(=C/c2cccn2CCOc2ccccc2)C(=O)N=C2SC=C(c3ccccc3)N12`?
Vif imaging: 2; SR-BI DiI inh: 75*; SMARCA2 activ: -3; SR-BI uptake up: -75

Results for C[C@H](CO)N1C[C@H](C)[C@H](CN(C)Cc2cccc(F)c2)Oc2ncc(C3=CCCC3)cc2C1=O ?
SMARCA2 activ: -5

How did O=c1c2c([N+](=O)[O-])cc([N+](=O)[O-])cc2sn1Cc1ccccc1 do in these assays?
Vif imaging: -2; SR-BI DiI inh: 5; SMARCA2 activ: -1; SR-BI uptake up: -5

How did COc1ccc(-c2csc(Nc3ccccc3)n2)cc1 do in these assays?
Vif imaging: -5; SR-BI DiI inh: 73*; SMARCA2 activ: 2; H9c2 TAG inh: -6; SR-BI uptake up: -73

Results for Cc1nc(N2CCCCC2)c2c(C)c(C(=O)Nc3ccc4c(c3)OCCO4)sc2n1 ?
Vif imaging: -3; SR-BI DiI inh: 77*; SMARCA2 activ: 0; SR-BI uptake up: -77

Bioassay records (PubChem BioAssay)
